# Test results taken from article PMC6456254 (ACS chemical neuroscience, 2018).
# pEC50: −log10 of the molar value.
# Legend:
# M2 and M4 = conditions: cited from earlier work
# M1 [1] = conditions: cited from earlier work
# Solubility in SGF = format: physicochemical; conditions: pH 1.6
# [2] = Predicted hepatic clearance, rat; format: in vitro ADME
# [3] = Fraction unbound in human plasma; format: in vitro ADME
# human M2−5 = test: PAM selectivity versus human M2-5; format: cell-based; conditions: read-out: EC50 vs human M2−5
# [4] = Predicted hepatic clearance, human; format: in vitro ADME
# M1 [5] = format: cell-based; conditions: high expressing recombinant cell lines, species not stated
# [6] = Fraction unbound in rat plasma; format: in vitro ADME
# rat M1 = target: T1, rat M1 (Rattus norvegicus, UniProt P08482); test: Rat M1 functional assay in high expressing M1 cell line; format: cell-based; conditions: rat M1, up to 30 μM
# T1 sequence (P08482 1-460): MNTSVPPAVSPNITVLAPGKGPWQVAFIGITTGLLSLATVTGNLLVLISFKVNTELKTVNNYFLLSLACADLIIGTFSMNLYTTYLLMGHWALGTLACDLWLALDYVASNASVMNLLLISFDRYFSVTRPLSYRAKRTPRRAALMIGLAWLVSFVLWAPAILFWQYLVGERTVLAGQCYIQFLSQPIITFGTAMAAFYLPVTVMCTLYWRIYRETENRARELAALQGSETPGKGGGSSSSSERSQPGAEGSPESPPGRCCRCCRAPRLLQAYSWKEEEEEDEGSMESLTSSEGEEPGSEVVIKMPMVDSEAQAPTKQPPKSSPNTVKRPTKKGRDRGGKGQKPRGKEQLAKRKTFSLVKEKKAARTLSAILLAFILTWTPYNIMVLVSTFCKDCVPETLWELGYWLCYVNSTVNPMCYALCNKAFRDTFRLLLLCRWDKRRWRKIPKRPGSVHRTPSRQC
# How it was run: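 Calcium mobilization in CHO cells expressing rat M1. Agonist mode adds no exogenous acetylcholine, and EC50 is derived from the response. PAM mode is run with a fixed EC20 concentration of acetylcholine. Values are means from three independent experiments, each performed in triplicate.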
compound,measurement,setting,value
"O=C1C(=O)N(Cc2ccc(Br)cc2)c2ccccc21 [compound 9, VU0119498]",activity at M2 and M4,M2 and M4,inactive
same,M1 agonist activity,M1 [1]; HTS hit,virtually no detectable M1 agonist activity
VU0451725 [compound 10],solubility,Solubility in SGF,< 5 µg/mL
VU6005877 [24c],CLp,In vivo rat PK,7.3 mL/min/kg
same,"predicted hepatic clearance, rat CLhep",[2],31.7 mL/min/kg
same,"fraction unbound in plasma, human fu",[3],0.01
same,pEC50,human M2−5,< 4.52
same,"predicted hepatic clearance, human CLhep",[4],13.6 mL/min/kg
same,M1 agonism,M1 [5],devoid of M1 agonism
same,"fraction unbound in plasma, rat fu",[6],0.016
same,agonist activity in high-expressing M1 cell line,rat M1,no agonist activity
"COc1ccc(Cn2cc(C(=O)O)c(=O)c3ccccc32)cc1 [compound 1, BQCA]",mode of M1 pharmacology,M1 [1],highly potent and robust M1 ago-PAM
